≈ marks a conversion by molar mass, not a printed value.
Experiments:
Candida albicans = assay: Antimicrobial activity against Candida albicans; format: functional, organism-based
Outline: (§1)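 Antimicrobial assay run per an earlier method. Both IC50 and MIC were reported in µg/mL. Amphotericin B was the positive control for C. albicans and C. neoformans.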

Cryptococcus neoformans = assay: Antimicrobial activity against Cryptococcus neoformans; format: functional, organism-based; outline: as §1
[1] = Inhibition of Candida albicans secreted aspartic protease
Outline: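 SAP inhibition assay run per an earlier method, with IC50 reported in µg/mL. Pepstatin A was the positive control.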

Staphylococcus aureus [2] = assay: Antimicrobial activity against Staphylococcus aureus; format: functional, organism-based; outline: as §1
Staphylococcus aureus [3] = assay: Antimicrobial activity against methicillin-resistant Staphylococcus aureus; format: functional, organism-based

C[C@@H]1[C@H](O)[C@@H](C)/C=C/C=C/C=C/C=C/C=C/C=C/C=C/[C@H](O[C@@H]2O[C@H](C)[C@@H](O)[C@H](N)[C@@H]2O)C[C@@H]2O[C@](O)(C[C@@H](O)C[C@@H](O)[C@H](O)CC[C@@H](O)C[C@@H](O)CC(=O)O[C@H]1C)C[C@H](O)[C@H]2C(=O)O [AMPHOTERICIN B]
IC50 (Candida albicans): 0.06 µg/mL (≈ 0.0649 µM) | IC50 (Cryptococcus neoformans): 0.3 µg/mL (≈ 0.325 µM) | MIC (Cryptococcus neoformans): 0.63 µg/mL (≈ 0.682 µM)

COc1ccc2c(c1)C(=O)c1nccc3cc4c(c-2c13)OCO4 [ATHEROSPERMIDINE]
IC50 [1]: 45 µg/mL (≈ 147 µM)

O=C(O)c1cn(C2CC2)c2cc(N3CCNCC3)c(F)cc2c1=O [CIPROFLOXACIN]
IC50 (Staphylococcus aureus [2]): 0.07 µg/mL (≈ 0.211 µM) | MIC (Staphylococcus aureus [2]): 0.39 µg/mL (≈ 1.18 µM) | MIC (Staphylococcus aureus [3]): 3.13 µg/mL (≈ 9.45 µM)

O=C1c2ccccc2-c2c3c(cc4ccnc1c24)OCO3 [LIRIODENINE]
IC50 (Staphylococcus aureus [2]): 2 µg/mL (≈ 7.27 µM) | MIC (Staphylococcus aureus [2]): 3.13 µg/mL (≈ 11.4 µM) | IC50 (Staphylococcus aureus [3]): 2 µg/mL (≈ 7.27 µM) | MIC (Staphylococcus aureus [3]): 3.13 µg/mL (≈ 11.4 µM) | IC50 (Candida albicans): 3.5 µg/mL (≈ 12.7 µM) | MIC (Candida albicans): 6.25 µg/mL (≈ 22.7 µM) | IC50 (Cryptococcus neoformans): 2 µg/mL (≈ 7.27 µM) | MIC (Cryptococcus neoformans): 12.5 µg/mL (≈ 45.4 µM)

CC(C)CC(=O)N[C@H](C(=O)N[C@H](C(=O)N[C@@H](CC(C)C)[C@@H](O)CC(=O)N[C@@H](C)C(=O)N[C@@H](CC(C)C)[C@@H](O)CC(=O)O)C(C)C)C(C)C [PEPSTATIN]
IC50 [1]: 0.006 µg/mL (≈ 0.00875 µM)

From ChEMBL document CHEMBL1150589, “New sesquiterpenoids from the root of Guatteria multivenia” (J Nat Prod, 2002)
